Measurements of several laboratories.
Lines come from different studies, so protocols differ.
Nos2: Nitric oxide synthase, inducible (Nos2, Mus musculus, UniProt P29477)
STK38: Serine/threonine-protein kinase 38 (STK38, Homo sapiens, UniProt Q15208)

Compound | target | test | setting | quantity | value
c1ccc(C(NCCNC(c2ccccc2)c2ccccc2)c2ccccc2)cc1 | Nos2 | enzyme activity, inhibitor | 10 µM | inhibition | 3%
COc1cc(Nc2ncc(F)c(Nc3ccc4c(n3)NC(=O)C(C)(C)O4)n2)cc(OC)c1OC | Citron Rho-interacting kinase (CIT, Homo sapiens, UniProt O14578) | binding | 10 µM | inhibition | 99%
Cc1nn(C)cc1-c1nc2c(N3CCN(Cc4ccc(Cl)cc4)CC3)c(Cl)cnc2[nH]1 | STK38 | binding, competition with immobilised ligand | 1 µM | remaining binding | 86%
Nc1ncc(-c2nc(N3CCOCC3)nc(N3CCOCC3)n2)c(C(F)F)n1 | Proto-oncogene tyrosine-protein kinase receptor Ret (RET, Homo sapiens, UniProt P07949, M918T) | binding, competition with immobilised ligand | 10 µM | remaining binding | 78%
C#Cc1n[nH]c2c(-c3cn(C(C)c4ccccn4)c(=O)[nH]c3=O)cc(F)cc12 (centres unmarked) | Proto-oncogene tyrosine-protein kinase receptor Ret (RET, Homo sapiens, UniProt P07949, V804L) | enzyme activity, inhibitor | 1 µM | inhibition | 4.9%
C[C@H](C(=O)N[C@H]1COc2ccccc2[C@@H]1S(C)(=O)=O)c1ccc(F)cc1 | Nos2 | enzyme activity, inhibitor | 10 µM | inhibition | 3%
Cc1sc2c(c1C)C(c1ccc(Cl)cc1)=N[C@@H](CC(=O)OC(C)(C)C)c1nnc(C)n1-2 | Stimulator of interferon genes protein (STING1, Homo sapiens, UniProt Q86WV6, H232R) | thermal stability, DSF | 50 µM | ΔTm | -0.5 °C
COc1ncccc1-c1cnn2ccc(N3CCN(C(=O)OC(C)C)CC3)nc12 | STK38 | binding, competition with immobilised ligand | 1 µM | remaining binding | 84%
